Screens from PubChem BioAssay.
Compounds with a hit are over-represented: about 0.94% of the library has one in this group of screens.
NPR2 activator: human GC-B receptor activators, primary screen, HEK293 GC-B cells, cGMP TR-FRET, EC30 CNP; AID 1920062, 2024; activation, % at 10 µM; Atrial natriuretic peptide receptor 2 (Homo sapiens), P20594; actives 0.11% (n = 370,000); 0% at EC30 CNP, 100% saturating CNP;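 active means activation at 10 µM reaching about 35% in either raw or pattern-adjusted values, limit read from the data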
Target sequence (P20594 whole entry, looked up): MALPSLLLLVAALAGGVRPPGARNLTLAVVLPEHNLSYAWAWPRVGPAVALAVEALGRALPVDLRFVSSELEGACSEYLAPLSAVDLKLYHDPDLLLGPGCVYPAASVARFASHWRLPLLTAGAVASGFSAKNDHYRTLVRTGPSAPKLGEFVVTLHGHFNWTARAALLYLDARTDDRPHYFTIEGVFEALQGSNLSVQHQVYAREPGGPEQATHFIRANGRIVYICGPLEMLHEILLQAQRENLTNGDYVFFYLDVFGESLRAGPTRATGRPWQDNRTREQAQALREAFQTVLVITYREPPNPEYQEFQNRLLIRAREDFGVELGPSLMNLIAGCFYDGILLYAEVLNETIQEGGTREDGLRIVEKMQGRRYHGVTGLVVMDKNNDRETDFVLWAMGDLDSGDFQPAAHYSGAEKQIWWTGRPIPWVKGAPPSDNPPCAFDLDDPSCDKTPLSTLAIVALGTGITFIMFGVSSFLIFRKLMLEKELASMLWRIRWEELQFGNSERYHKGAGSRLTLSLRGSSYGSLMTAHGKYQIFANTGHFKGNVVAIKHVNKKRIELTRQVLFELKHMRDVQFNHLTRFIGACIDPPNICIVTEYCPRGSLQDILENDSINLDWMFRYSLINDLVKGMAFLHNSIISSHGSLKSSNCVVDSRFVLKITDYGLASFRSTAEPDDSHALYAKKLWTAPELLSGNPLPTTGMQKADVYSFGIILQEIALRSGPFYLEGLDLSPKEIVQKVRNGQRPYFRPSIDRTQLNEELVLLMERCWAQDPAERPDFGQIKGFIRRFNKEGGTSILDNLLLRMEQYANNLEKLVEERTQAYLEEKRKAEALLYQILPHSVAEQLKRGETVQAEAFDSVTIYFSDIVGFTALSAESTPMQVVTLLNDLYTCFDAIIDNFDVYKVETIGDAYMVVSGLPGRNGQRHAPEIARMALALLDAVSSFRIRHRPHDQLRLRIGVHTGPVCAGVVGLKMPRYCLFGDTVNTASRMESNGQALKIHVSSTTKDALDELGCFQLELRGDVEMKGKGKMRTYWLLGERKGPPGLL
GalR3 antag: GalR3 antagonists in HEK293 cells, primary screen, cell-based, fluorescence readout; Galanin receptor type 3 (Homo sapiens), O60755; HEK293 GalR3-CNG cAMP membrane potential fluorescence; galR3 body fused to GalR1 C-terminus; inhibition, % at 3 µM; actives 0.44% (n = 360,000);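 active means inhibition above the screen-wide average plus 3 SD, cut at about 13% in these data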;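 further: forskolin and galanin both at EC90 stimulate the cells; cAMP rise reported by CNG channel membrane potential dye signal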
Arr AP2 block: inhibitors of beta-arrestin/AP2 binding, primary screen, biochemical, GPCR trafficking, flow cytometry. FITC-arrestin peptide / GST-AP2 beads; AP2 beta2 appendage carries R879A mutation. actives 0.31% (n = 340,000). beta-arrestin 1 C-terminal peptide binding to AP2 beta2-adaptin appendage (human). inhibition, % at 10 µM;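 active means inhibition above a set limit, near 3 SD of compounds lacking own fluorescence, cut at about 54% in these data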
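System: GST-tagged AP2 beta2-adaptin appendage (R879A) on 4 µm glutathione beads / Reagent: FITC-arrestin peptide, 50 nM / Detection: HyperCyt-sampled flow cytometry, FL1 channel, ex 488/em 535 nm / Timing: 12 min plus 1 h, RT / Buffer or medium: PBS plus Tween 20 (0.05%) and BSA (0.1%)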
NPR1 activator: GC-A stimulated cGMP production enhancers – HEK293 GC-A cells, cGMP TR-FRET, EC30 ANP, primary screen | Atrial natriuretic peptide receptor 1 (Homo sapiens), P16066 | 0% at EC30 ANP, 100% saturating ANP | activation, % at 10 µM | actives 0.14% (n = 370,000); in the data active means activation above about 40%
GalR3 antag conf: GalR3 antagonist hit confirmation, cell-based, fluorescence, triplicate | shares compounds with GalR3 antag | HEK293 GalR3 CNG cAMP biosensor, membrane potential fluorescence; galR3 fused to GalR1 carboxy tail; challenged with forskolin and galanin at EC90 | inhibition, % at 3 µM | actives 59% (n = 1,600);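 active means inhibition above the primary screen's cutoff, the mean inhibition of all screened compounds plus 3 SD, cut at about 13% in these data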
HEK-CNG parental: nonspecific cAMP agonists in parental HEK-CNG cells, counter-screen for GalR3 antagonist project, cell-based, fluorescence, high throughput | shares compounds with GalR3 antag | HEK293-CNG parental cells, cAMP membrane potential fluorescence; normalised: DMSO wells 0%, forskolin wells 100% | activation, % at 3 µM | actives 10% (n = 1,600); in the data active means activation above about 1.3%
Hits are given with their value; . = inactive; / = not tested or not shown; ! = not confirmed by another sample.

SMILES | NPR2 activator | GalR3 antag | Arr AP2 block | NPR1 activator | GalR3 antag conf | HEK-CNG parental
COc1ccc(N2CCN(CCCNC(=O)CCc3cccc(F)c3)CC2)cc1 | . | / | / | . | / | /
CC(=O)c1c(C)[nH]c(C(=O)OCC(=O)Nc2cc(Cl)ccc2[N+](=O)[O-])c1C | . | 93 | . | . | 50 | .
C=CCNc1nc2c(c(=O)n(C)c(=O)n2C)n1CCCCCC | . | 41 | . | . | 83 | .
COc1ccc(CN2C[C@@]3(O)CC[C@@H](O)[C@@H](OC)[C@@H]3[C@@](C)(O)[C@@H]2CC=C(C)C)cc1 | . | . | / | . | / | /
Cn1c(C(=O)NN)cc2cc(Oc3ccccc3)ccc21 | . | 60.0 | . | . | 43.8 | .
COc1ccccc1CNC(=S)NC1CCCCC1 | . | 14 | . | . | . | .
C=CCO[C@H]1CN(C(=O)OC)[C@@H](c2ccccc2Br)C[C@H]1OCC=C | . | . | / | . | / | /
C[C@H](O)[C@@H]1C(=O)N2CCc3c([nH]c4c(-c5ccccc5)cccc34)[C@@H]2C[C@@H]1N(C)C(=S)Nc1ccc(C#N)cc1 | . | . | / | . | / | /
Cc1sc2ncnc(NCCc3ccc(S(N)(=O)=O)cc3)c2c1C | . | 59 | . | . | 109 | .
COC(=O)[C@]12CCCCC=C1N(Cc1cccc3ccccc13)C(=O)[C@H](CC(=O)NCc1ccc(OC)c(OC)c1)C2 | . | 14.1 | / | . | 75.8 | .
C=CCNc1cccc2c1S(=O)(=O)N[C@H](Cc1ccccc1)CO2 | . | . | / | . | / | /
Cc1ccc(Cn2ncc3c(N4CCN(c5ccc(C)cc5)CC4)ncnc32)cc1 | . | . | . | . | / | /
O=C(CN1CCC(c2nc3ccccc3s2)CC1)NCc1cccs1 | . | 78.2 | . | . | 75.8 | 1.8
Cc1ccc(NC(=O)COC(=O)C2=COCCO2)c([N+](=O)[O-])c1 | . | . | . | . | / | /
COc1ccc2c(c1)OC(=O)CC2c1cc(OC)c(OC)c(OC)c1 (centres undefined) | . | 13 | . | . | . | .
CCCCCCCCN1C(=O)[C@@H](CC(=O)NCc2cccc3ccccc23)C[C@@]2(C(=O)OC)C1=C[C@H](C(C)C)O[C@@H]2C1CC1 | . | / | / | . | / | /
C[C@H](O)[C@@H]1C(=O)N2CCc3c([nH]c4c(-c5ccccc5)cccc34)[C@@H]2C[C@@H]1N(C)C(=O)c1ccco1 | . | . | / | . | / | /
CCN1CCCCC(NC(=O)Cc2ccccc2)C1=O (centres undefined) | . | / | / | . | / | /
Cc1ccc(Cn2ncc3c(N4CCN(Cc5ccc(Cl)cc5)CC4)ncnc32)cc1 | . | 53.2 | . | . | 68.9 | .
CN(CCO)c1cc(Sc2nc3ccccc3s2)c2nonc2c1[N+](=O)[O-] | . | 28 | . | . | 51 | .
COC(=O)[C@]12C[C@H](CC(=O)N3CCC(c4ccccc4)CC3)C(=O)N(CCC3=CCCCC3)C1=C[C@H](COCc1ccccc1)O[C@@H]2C | . | . | / | . | / | /
O=C(CSc1nc2ccccc2o1)Nc1ccc(N2CCOCC2)c(Cl)c1 | . | 92 | . | . | 109 | .
CCOc1ccc(-c2cc(C(=O)NCCOC)[nH]n2)c(C)c1 | . | . | / | . | / | /
Cc1ccc(S(=O)(=O)Oc2ccccc2/C=N/Nc2ccc(C(=O)O)cc2)cc1 | . | 18 | . | . | . | .
COC(=O)[C@]12C[C@H](CC(=O)NCC34CC5CC(CC(C5)C3)C4)C(=O)N(Cc3ccc(Cl)cc3Cl)C1=C[C@H](C1CCCC1)O[C@@H]2C | . | / | / | . | / | /
SMILES | NPR2 activator | GalR3 antag | Arr AP2 block | NPR1 activator | GalR3 antag conf | HEK-CNG parental
CC(CCCC(C)(C)O)NC(=O)c1cc(COc2ccc3ncccc3c2)on1 (centres undefined) | . | 14.8 | . | . | 50.2 | .
Cc1c(C(=O)NN)sc(-c2ccccc2)c1C#N | . | 16 | . | . | . | .
O=C(CSc1nnc(Cn2nnc3ccccc32)o1)N(Cc1ccc(Cl)cc1)c1ccccc1 | . | 97.5 | . | . | 101.7 | .
CC(C)NC(=O)N(C)C[C@@H]1OCc2cn(nn2)CCCC(=O)N([C@@H](C)CO)C[C@H]1C | . | . | / | . | / | /
COC(=O)c1cccc(Nc2cc(C)n(-c3cccc(C(=O)OC)c3)c(=O)c2)c1 | . | . | / | . | / | /
CCN(C1CCCCC1)S(=O)(=O)c1ccc(S(=O)(=O)NCCc2ccncc2)cc1 | . | . | . | . | / | /
Cc1ccc(Sc2sc(=O)n(C)c2S(=O)(=O)c2ccc(C)cc2)cc1 | . | 20 | . | . | . | .
O=C(NNC(=S)NC(=O)c1ccccc1[N+](=O)[O-])c1ccccc1[N+](=O)[O-] | . | . | . | . | / | /
CC(C)CNS(=O)(=O)/C=C/c1ccccc1CCNC(=O)OC(C)(C)C | . | / | / | . | / | /
OC(c1ccccc1)(c1ccccc1)C1CCN(CCCOc2ccc(-c3cncnc3)cc2)CC1 | . | . | / | . | / | /
CCOC(=O)N(C)[C@H]1C[C@H]2c3[nH]c4c(-c5ccccc5)cccc4c3CCN2C(=O)[C@H]1[C@H](C)O | . | . | / | . | / | /
O=C(NCc1ccco1)c1cccc(S(=O)(=O)N2CCCC2)c1 | . | . | . | . | / | /
CCCCCCN1CCN(C2CN(Cc3cn(Cc4ccc(C(F)(F)F)cc4)nn3)S(=O)(=O)C2)CC1 (centres undefined) | . | . | / | . | / | /
CN(C(=O)c1ccc(NC(=O)Cc2cccc([N+](=O)[O-])c2)cc1)C1CCCC1 | . | . | . | . | / | /
COc1ccc(CC(=O)Nc2cccc(S(=O)(=O)N3CCOCC3)c2)cc1OC | . | 41 | . | . | 18 | .
Cc1[nH]nc2c1C(c1cccc(C(F)(F)F)c1)N(Cc1ccccc1)C2=O (centres undefined) | . | . | / | . | / | /
CCN1CCN(C(=O)c2cc(COc3ccc4ncccc4c3)on2)CC1 | . | . | . | . | / | /
CCCCCCCn1c2c(c(=N)c3c1CCC3)CCCC2 | . | 31 | . | . | 44 | 6.0
COC(=O)c1cc2c(c3c4cc(OC)ccc4n(S(=O)(=O)c4ccc(OC)cc4)c13)C(=O)N(Cc1ccccc1)C2 | . | . | / | . | / | /
COc1ccc(NC(=O)Cn2nc(C(=O)O)c3ccccc3c2=O)cc1Cl | . | 13 | . | . | . | .
